# Measurements collected from several papers.
# CDKL2: Cyclin-dependent kinase-like 2 (CDKL2, Homo sapiens, UniProt Q92772)
# MAOA: Amine oxidase [flavin-containing] A (MAOA, Homo sapiens, UniProt P21397)
Structure (SMILES),target,assay,setting,quantity,result
Cc1ccc(C(=O)Nc2ccc(CN3CCN(C)CC3)c(C(F)(F)F)c2)cc1C#Cc1cnc2cccnn12,CDKL2,enzyme activity,23.5 nM,remaining activity,0%
NNCCc1ccc(NC(=O)CCCc2ccccc2)cc1,MAOA,"enzyme activity, inhibitor",,KI (inactivation),2600 nM
Nc1ncnc2occ(-c3ccc(NC(=O)Nc4cc(C(F)(F)F)ccc4F)cc3)c12,CDKL2,cell-free assay,20 µM,remaining signal,0.6%
O=C(Nc1ccc([N+](=O)[O-])cc1Cl)c1cc2ccccc2cc1O,MAOA,"enzyme activity, inhibitor","1 µM, 20 min",inhibition,-2%
COc1cc(Cl)c(C(=O)N[C@@H](CN[C@H]2CC[C@@H](N)CC2)Cc2ccc(C#N)cc2)cc1-c1ccc(CN[C@H](C)c2ccc(C)cc2)o1,"Cyclin-dependent kinase-like 4 (CDKL4, Homo sapiens, UniProt Q5MAI5)","enzyme activity, inhibitor",1 µM,remaining activity,90%
Oc1cccc(Nc2nc(-c3ccc(F)cc3F)cs2)c1,"Vasoactive intestinal polypeptide receptor 1 (VIPR1, Homo sapiens, UniProt P32241)",cell-free assay,10 µM,inhibition,-0.5%
O=C(O)c1ccc2c(c1)nc(Nc1ccccc1)c1ccncc12,"Homeodomain-interacting protein kinase 3 (HIPK3, Homo sapiens, UniProt Q9H422)","enzyme activity, inhibitor, radiometric",1 µM,remaining activity,20%
CC[C@H](C)[C@H](NC(=O)[C@H](CC(=O)O)NC(=O)[C@@H](NC(=O)[C@H](Cc1ccccc1)NC(=O)[C@H](C)NC(=O)[C@H](Cc1ccccc1)NC(=O)[C@@H]1CCCN1C(=O)[C@H](C)NC(=O)[C@@H](NC(=O)[C@H](CO)NC(=O)[C@H](Cc1ccccc1)NC(=O)[C@H](CCCNC(=N)N)NC(=O)[C@H](CCCNC(=N)N)NC(=O)[C@@H](N)CC(C)C)[C@@H](C)O)[C@@H](C)CC)C(=O)N[C@@H](CC(N)=O)C(=O)N[C@@H](CC(=O)O)C(=O)N[C@H](C(=O)N[C@H](C(=O)N[C@@H](CC(N)=O)C(=O)N[C@@H](Cc1ccccc1)C(=O)O)[C@@H](C)CC)C(C)C,"Integrin alpha-V/beta-3 (Homo sapiens, UniProt P05106+P06756)","binding, BLI",,kon,1e+06 M⁻¹ s⁻¹
O=C(Nc1ccc([N+](=O)[O-])cc1C(F)(F)F)c1cc(Cl)ccc1O,MAOA,"enzyme activity, inhibitor","1 µM, 20 min",inhibition,13%
O=C(O)c1ccc2c(c1)nc(Nc1cccc(F)c1)c1ccncc12,"Homeodomain-interacting protein kinase 4 (HIPK4, Homo sapiens, UniProt Q8NE63)","enzyme activity, inhibitor, radiometric",1 µM,remaining activity,1%
O=C(Nc1ccc([N+](=O)[O-])cc1Cl)c1ccc2ccccc2c1O,MAOA,"enzyme activity, inhibitor","1 µM, 20 min",inhibition,-4%
COc1cc(NC(C)=O)c(Cl)cc1C(=O)Nc1nccs1,"Kappa-type opioid receptor (Oprk1, Rattus norvegicus, UniProt P34975)","ligand displacement, radioligand",10 µM,inhibition,42.5%
O=C(Nc1ccc([N+](=O)[O-])cc1Cl)c1cc2ccccc2s1,MAOA,"enzyme activity, inhibitor","1 µM, 20 min",inhibition,11%
CCCOc1ccc(OC)c(F)c1C(=O)c1ccc(C(=O)N[C@@H]2CNC[C@H]2NC(=O)c2ccc3[nH]ncc3c2)cc1,"Ribosomal protein S6 kinase alpha-1 (Rps6ka1, Rattus norvegicus, UniProt Q63531)","enzyme activity, inhibitor",0.75 µM,remaining activity,78%
O=C(Nc1ccccc1)c1ccc(Cl)cc1,MAOA,"enzyme activity, inhibitor","1 µM, 20 min",inhibition,18%
CN(C(=O)n1cnc(-c2ccc[n+]([O-])c2)c1)C1CCCCC1,"Fatty-acid amide hydrolase 1 (Faah, Rattus norvegicus, UniProt P97612)","enzyme activity, inhibitor",,kinact/KI,1240 M⁻¹ s⁻¹
